{"source": "paper PMC5598522", "about": "(Toxicology Reports, 2014)", "key": {"Plasma exposure": {"experiment": "Plasma exposure", "type": "in vivo, rat", "conditions": "carcinogenicity bioassay, Ticagrelor 180 mg/kg/day"}, "Wistar rats": {"test_system": "Wistar rats", "experiment": "Tumor findings in rat 2-year carcinogenicity bioassay", "type": "in vivo", "conditions": "female rats, 2 years", "in_short": "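Wistar Han rats, 50 per sex per group (100 control females), started at seven weeks old and gavaged daily for 2 years at 0, 20, 60 or 180 mg/kg/day (females) in 1% carboxymethylcellulose/0.1% polysorbate 80. Full tissue list was paraffin-embedded, H&E-stained, examined microscopically and peer reviewed. Histology analysed by two-tailed Fisher's exact test; tumours by multiple testing at 5% significance.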"}, "[1]": {"test_system": "TA1535 TA100 TA102 TA98 TA1537", "experiment": "Ames in vitro assay", "type": "cell-based, Salmonella", "in_short": "(§1)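 Genotoxicity screens. Ames: Salmonella strains exposed to 3–3000 μg/plate with and without metabolic activation; read-out was reverse-mutation frequency. Mouse lymphoma: L5178Y/TK+ cells treated for 4 h with S9 (15.7–41.8 μg/mL), for 4 h without S9 (5.23–15.7 μg/mL), and for 24 h without S9; read-out was clone number. Micronucleus: male and female Alderly Park rats given 2000 mg/kg; micronuclei scored 24 or 48 h post-dose.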"}, "[2]": {"test_system": "Alderly Park (Wistar derived) rats", "experiment": "Rat micronucleus in vivo assay", "conditions": "2000 mg/kg", "in_short": "as §1"}, "dopamine D1 receptor": {"biological_target": "dopamine D1 receptor (Homo sapiens, UniProt P21728)", "sequence (P21728 whole entry)": "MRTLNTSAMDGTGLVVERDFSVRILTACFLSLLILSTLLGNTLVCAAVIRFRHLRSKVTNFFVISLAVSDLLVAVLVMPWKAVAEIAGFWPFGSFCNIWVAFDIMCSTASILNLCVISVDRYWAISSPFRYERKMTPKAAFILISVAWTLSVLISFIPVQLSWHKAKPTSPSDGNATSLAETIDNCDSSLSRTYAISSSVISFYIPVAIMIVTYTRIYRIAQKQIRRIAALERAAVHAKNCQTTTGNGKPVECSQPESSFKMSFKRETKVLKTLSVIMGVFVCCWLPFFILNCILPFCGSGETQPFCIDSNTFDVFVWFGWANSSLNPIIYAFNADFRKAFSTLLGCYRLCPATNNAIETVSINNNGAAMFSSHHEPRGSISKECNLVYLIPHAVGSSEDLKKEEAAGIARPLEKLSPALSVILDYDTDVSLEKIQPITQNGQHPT", "experiment": "Dopamine D1 receptor radioligand binding", "conditions": "10 μM, [3H] SCH-23390, human recombinant CHO cells", "in_short": "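Human recombinant receptors expressed in CHO cells (D1, D2L) or CHO-K1 cells (D4.2) were used in radioligand binding assays with [3H]SCH-23390 (D1), [3H]spiperone (D2L) or [3H]dopamine (D4.2). The test compound or its metabolite was tested at a single concentration of 10 μM. Results are expressed as percent inhibition of specific binding.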"}, "Protein binding, human": {"experiment": "Protein binding, human", "type": "in vitro ADME"}, "[3]": {"experiment": "Plasma exposure in ovariectomized rat study", "type": "in vivo", "conditions": "Ticagrelor 180 mg/kg/day, Day 1, 5 h post dose", "in_short": "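Female Han Wistar rats (350–375 g) ovariectomized and fitted with jugular and femoral vein catheters, then housed tethered at 23 ± 1 °C. Dosed orally at 180 mg/kg/day in 1% sodium carboxymethylcellulose/0.1% polysorbate 80, n = 10 per group. On Day 1, 0.5 mL blood taken 5 h post-dose into lithium heparin; exposure measured by protein precipitation and LC-MS/MS.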"}}, "note": "Marks after values point to notes of the source that are not given here.", "data": [{"smiles": "CCCSc1nc(N[C@@H]2C[C@H]2c2ccc(F)c(F)c2)c2nnn([C@@H]3C[C@H](OCCO)[C@@H](O)[C@H]3O)c2n1", "note": "[Ticagrelor]", "values": [{"measurement": "Plasma exposure (mean ± SD)", "setting": "Plasma exposure; Day 1, 5 h post dose", "result": "35.9 ± 17.9", "unit": "µM"}, {"measurement": "Plasma exposure (mean ± SD)", "setting": "Plasma exposure; Week 26, 5 h post dose", "result": "37.9 ± 10.5", "unit": "µM"}, {"measurement": "Mammary fibroadenoma incidence", "setting": "Wistar rats; 20 mg/kg/day", "result": 22, "unit": "percentage"}, {"measurement": "Pituitary hyperplasia and adenoma incidence", "setting": "Wistar rats; 20 mg/kg/day", "result": 64, "unit": "percentage"}, {"measurement": "Uterine adenocarcinoma incidence", "setting": "Wistar rats; 20 mg/kg/day", "result": 10, "unit": "percentage"}, {"measurement": "Uterine adenosquamous carcinoma incidence", "setting": "Wistar rats; 20 mg/kg/day", "result": 0, "unit": "percentage"}, {"measurement": "Uterine squamous cell carcinoma incidence", "setting": "Wistar rats; 20 mg/kg/day", "result": 0, "unit": "percentage"}, {"measurement": "Mammary fibroadenoma incidence", "setting": "Wistar rats; 60 mg/kg/day", "result": 16, "unit": "percentage"}, {"measurement": "Pituitary anterior lobe adenoma in decedent rats", "setting": "Wistar rats; 60 mg/kg/day", "result": 53, "unit": "percentage"}, {"measurement": "Pituitary hyperplasia and adenoma incidence", "setting": "Wistar rats; 60 mg/kg/day", "result": 73, "unit": "percentage"}, {"measurement": "Uterine adenocarcinoma incidence", "setting": "Wistar rats; 60 mg/kg/day", "result": 12, "unit": "percentage"}, {"measurement": "Uterine adenosquamous carcinoma incidence", "setting": "Wistar rats; 60 mg/kg/day", "result": 2, "unit": "percentage"}, {"measurement": "Uterine squamous cell carcinoma incidence", "setting": "Wistar rats; 60 mg/kg/day", "result": 0, "unit": "percentage"}, {"measurement": "Mammary fibroadenoma incidence", "setting": "Wistar rats; 180 mg/kg/day", "result": "2 ^* percentage"}, {"measurement": "Pituitary anterior lobe adenoma in decedent rats", "setting": "Wistar rats; 180 mg/kg/day", "result": "35 ^* percentage"}, {"measurement": "Pituitary hyperplasia and adenoma incidence", "setting": "Wistar rats; 180 mg/kg/day", "result": "50 ^* percentage"}, {"measurement": "Uterine adenocarcinoma incidence", "setting": "Wistar rats; 180 mg/kg/day", "result": "42 ^*** percentage"}, {"measurement": "Uterine adenosquamous carcinoma incidence", "setting": "Wistar rats; 180 mg/kg/day", "result": 4, "unit": "percentage"}, {"measurement": "Uterine squamous cell carcinoma incidence", "setting": "Wistar rats; 180 mg/kg/day", "result": 2, "unit": "percentage"}, {"measurement": "Ames in vitro assay: Conclusion", "setting": "[1]", "result": "Negative"}, {"measurement": "Ames in vitro assay: Results", "setting": "[1]; 3–3000 μg/plate, with or without metabolic activation", "result": "No increased frequency of reverse mutations with or without metabolic activation"}, {"measurement": "Rat micronucleus in vivo: Conclusion", "setting": "[2]", "result": "Negative"}, {"measurement": "Rat micronucleus in vivo: Results", "setting": "[2]; M&F, 24 or 48 h post-dose", "result": "No increased frequency of micronuclei at 24 or 48 h post-dose"}, {"measurement": "Inhibition of radioligand binding at the D1 receptor", "setting": "dopamine D1 receptor", "result": "neither Ticagrelor nor metabolite caused inhibition"}, {"measurement": "fraction unbound", "setting": "Protein binding, human", "result": 0.008}, {"measurement": "Plasma exposure (mean ± SD)", "setting": "[3]", "result": "33.2 ± 10.6", "unit": "µM"}]}]}
